Data reported in ChEMBL document CHEMBL2093137, “WHO-TDR NTD Screening”.
≈ marks a conversion by molar mass, not a printed value.

Experiments:
[1] = test system: Trypanosoma brucei brucei; experiment: WHO-TDR: Human African Trypanosomiasis (HAT); assay type: functional, organism-based; settings: Squib-427
In short: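 Whole-organism screen of a 10,000-compound diverse library from Life Chemicals, filtered for drug-likeness and reactive groups, against bloodstream forms of Trypanosoma brucei Squib 427 strain. The assay followed previously published standard procedures, with reference drugs as positive controls. Antiparasitic potency is reported as IC50.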

[2] = WHO-TDR: Cytotoxicity; assay type: toxicity, cell-based; settings: human, MRC5 cells
Plasmodium falciparum K1 = experiment: WHO-TDR: Malaria; assay type: functional, organism-based, Homo sapiens; settings: Erythrocyte
In short: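 Whole-organism screen of a 10,000-compound diverse library from Life Chemicals, filtered for drug-likeness and reactive groups, against intra-erythrocytic Plasmodium falciparum K1 strain in human red blood cells. The assay followed previously published standard procedures, with a reference drug as positive control. Antiplasmodial potency is reported as IC50.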

Trypanosoma cruzi = experiment: WHO-TDR: Chagas disease; assay type: functional, organism-based, Homo sapiens; settings: MRC5
In short: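 Intracellular amastigotes of the Trypanosoma cruzi Tulahuen CL2 beta-galactosidase strain, grown in MRC-5SV2 human lung fibroblast host cells, were tested in a whole-organism screen. The compounds came from a 10,000-member diverse Life Chemicals library that had been filtered for drug-likeness and reactive groups. Previously published standard procedures were followed, with a reference drug as positive control, and potency is reported as IC50.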

Leishmania infantum = experiment: WHO-TDR: Leishmaniasis; assay type: functional, organism-based, Mus musculus; settings: Macrophage
In short: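 Whole-organism screen of a 10,000-compound diverse library from Life Chemicals, filtered for drug-likeness and reactive groups, against intracellular amastigotes of Leishmania infantum MHOM/MA(BE)/67 in murine peritoneal macrophage host cells. The assay followed previously published standard procedures, with a reference drug as positive control. Antiparasitic potency is reported as IC50.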

Schistosoma mansoni = experiment: WHO-TDR: Schistosomiasis; assay type: functional; parameters: concentration or dose not given beside the values
In short: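 A diverse library of 10,000 compounds from Life Chemicals, filtered for drug-likeness and reactive groups, was screened against whole larval and/or adult Schistosoma mansoni worms of the Puerto Rican strain. Previously published standard procedures were followed, with a reference drug as positive control. Activity is given as percent inhibition and as IC50.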

Onchocerca lienalis = experiment: WHO-TDR: Onchocerciasis; assay type: functional; parameters: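 at 12.5 µM on microfilariae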
In short: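 A diverse library of 10,000 compounds from Life Chemicals, filtered for drug-likeness and reactive groups, was screened against whole microfilariae of Onchocerca ochengi or Onchocerca lienalis. These animal pathogens served as stand-ins for the human parasite. Activity is given as percent inhibition and as IC50.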

| SMILES | IC50 [1] [µg/mL] | IC50 [2] [µg/mL] | IC50 (Plasmodium falciparum K1) [µg/mL] | IC50 (Trypanosoma cruzi) [µg/mL] | IC50 (Leishmania infantum) [µg/mL] | % Inhibition (Schistosoma mansoni) [%] | % Inhibition (Onchocerca lienalis) [%] |
| --- | --- | --- | --- | --- | --- | --- | --- |
| CCOC(=O)c1c(NC(=O)Cn2c(-n3nc(C)cc3C)nc(CC)cc2=O)sc2c1CCCCC2 | > 14.9 | > 14.9 | 4.44 (≈ 8.93 µM) | 0.724 (≈ 1.45 µM) | > 14.9 | 0 | 0 |
| Fc1ccccc1CSc1ccc(-c2ccccn2)nn1 | > 8.92 | > 8.92 | > 8.92 | > 8.92 | > 8.92 | 8.3 | 97 |
| CCOC(=O)N1CCc2c(sc(NC(=O)C3COc4ccccc4O3)c2C(N)=O)C1 (stereo not given) | > 12.9 | > 12.9 | > 12.9 | > 12.9 | > 12.9 | 66 | 13.3 |
| CN(C)CCCN(C(=O)c1ccc2c(c1)CCCC2)c1nc2ccc(Br)cc2s1 | 0.483 (≈ 1.02 µM) | 2.1 (≈ 4.44 µM) | 1.16 (≈ 2.46 µM) | 3.21 (≈ 6.78 µM) | 0.791 (≈ 1.67 µM) | 66.7 | 0 |
| O=C(Nc1ccc(-c2cn3c(n2)SCC3)cc1)C1CCCC1 | > 9.4 | > 9.4 | 9.4 (≈ 30 µM) | > 9.4 | 0.304 (≈ 0.97 µM) | 0 | 0 |
| CN(C)CCCN(C(=O)CCSc1ccccc1)c1nc2cc3c(cc2s1)OCO3 | 2 (≈ 4.51 µM) | 3.54 (≈ 7.97 µM) | 3.42 (≈ 7.7 µM) | 0.416 (≈ 0.938 µM) | 0.466 (≈ 1.05 µM) | 0 | 0 |
| CCOC(=O)Cn1/c(=N/C(=O)c2ccc(N3C(=O)CCC3=O)cc2)sc2c(C)cc(C)cc21 | > 9.4 | > 9.4 | 9.4 (≈ 20.2 µM) | > 9.4 | 0.304 (≈ 0.654 µM) | 0 | 13.3 |
| CN(C)CCCN(C(=O)CCOc1ccccc1)c1nc2c(F)cccc2s1 | 4.25 (≈ 10.6 µM) | 1.94 (≈ 4.83 µM) | 8.18 (≈ 20.4 µM) | 0.409 (≈ 1.02 µM) | 4.25 (≈ 10.6 µM) | 0 | 0 |
| CN(C)CCCN(C(=O)c1ccc(N(C)C)cc1)c1nc2ccc(F)cc2s1 | 0.435 (≈ 1.09 µM) | 4.1 (≈ 10.2 µM) | 0.324 (≈ 0.809 µM) | 4.49 (≈ 11.2 µM) | 4.24 (≈ 10.6 µM) | 0 | 0 |
| CCOC(=O)Cn1/c(=N/C(=O)c2ccccc2Br)sc2cc(S(C)(=O)=O)ccc21 | > 14.9 | > 14.9 | > 14.9 | > 14.9 | > 14.9 | 100 | 0 |
| CN(C)S(=O)(=O)c1ccc(C(=O)Nc2nnc(SCC(=O)NCc3ccco3)s2)cc1 | 5.04 (≈ 10.5 µM) | 3.06 (≈ 6.36 µM) | 2.42 (≈ 5.03 µM) | 0.933 (≈ 1.94 µM) | 5.04 (≈ 10.5 µM) | 0 | 6.7 |
| O=C(O)CCCCCN1C(=O)/C(=C\c2ccccc2O)SC1=S | 4.06 (≈ 11.5 µM) | > 10.5 | > 10.5 | 0.653 (≈ 1.86 µM) | > 10.5 | 0 | 6.7 |
| O=C(Nc1ccc2c(c1)OCCO2)c1oc2ccccc2c1NC(=O)C1c2ccccc2Oc2ccccc21 | > 15.6 | > 15.6 | 5.04 (≈ 9.72 µM) | > 15.6 | 5.04 (≈ 9.71 µM) | 100 | 0 |
| CC(Sc1ccc2nnc(CCNC(=O)c3ccccc3)n2n1)c1ccccc1 (stereo not given) | 3.3 (≈ 8.17 µM) | > 12.1 | 3.16 (≈ 7.83 µM) | 5.24 (≈ 13 µM) | 0.392 (≈ 0.971 µM) | 66.7 | 0 |
| COC(=O)c1c(NC(=O)c2nc3ccccc3s2)sc2c1CC(C)(C)NC2(C)C | 0.216 (≈ 0.503 µM) | > 12.9 | > 12.9 | > 12.9 | > 12.9 | 0 | -1 |
| O=C(CSc1nnc(NC(=O)COc2ccc(Cl)cc2)s1)NCC1CCCO1 (stereo not given) | 2 (≈ 4.52 µM) | 3.54 (≈ 7.99 µM) | 3.42 (≈ 7.71 µM) | 0.416 (≈ 0.939 µM) | 0.466 (≈ 1.05 µM) | 0 | 13.3 |
| N#Cc1ccsc1NC(=O)C(c1ccccc1)c1ccccc1 | > 9.55 | > 9.55 | > 9.55 | > 9.55 | > 9.55 | 100 | 0 |
| COc1ccccc1NC(=O)Nc1nc(CC(=O)N2CCN(c3cccc(C(F)(F)F)c3)CC2)cs1 | 3.43 (≈ 6.59 µM) | > 15.6 | 4.27 (≈ 8.23 µM) | 0.93 (≈ 1.79 µM) | > 15.6 | 0 | 0 |
| O=C(CSc1nnc(NC(=O)COc2ccc(Cl)cc2)s1)NCc1ccc2c(c1)OCO2 | 4.51 (≈ 9.14 µM) | 3.34 (≈ 6.77 µM) | 1.72 (≈ 3.48 µM) | 0.433 (≈ 0.879 µM) | 0.451 (≈ 0.914 µM) | 0 | 13.3 |
| CN(C)CCCN(C(=O)c1ccc(S(=O)(=O)N(C)C2CCCCC2)cc1)c1nc2c(F)cccc2s1 | 5.59 (≈ 10.5 µM) | 3.08 (≈ 5.78 µM) | 3.44 (≈ 6.46 µM) | 5.16 (≈ 9.69 µM) | 5.53 (≈ 10.4 µM) | 0 | 0 |
| CCS(=O)(=O)c1ccc(-c2cccc(NC(=O)c3cc(Cl)ccc3Cl)c2)nn1 | > 13.1 | > 13.1 | > 13.1 | > 13.1 | 4.24 (≈ 9.71 µM) | 100 | 0 |
| O=C(CSc1nnc(NC(=O)c2ccccc2C(F)(F)F)s1)Nc1ccc2c(c1)OCO2 | 0.45 (≈ 0.933 µM) | 3.97 (≈ 8.23 µM) | 0.653 (≈ 1.35 µM) | 4.76 (≈ 9.86 µM) | 4.55 (≈ 9.44 µM) | 0 | 0 |
| Cc1cccc2sc(N(CCCN(C)C)C(=O)c3ccccc3Br)nc12 | 0.45 (≈ 1.04 µM) | 3.97 (≈ 9.18 µM) | 0.653 (≈ 1.51 µM) | 4.76 (≈ 11 µM) | 4.55 (≈ 10.5 µM) | 33.3 | 0 |
| COc1ccc(S(=O)(=O)NCC(c2cccnc2)N2CCN(Cc3ccccc3)CC2)cc1C (stereo not given) | 5.04 (≈ 10.5 µM) | > 14.4 | 1.81 (≈ 3.78 µM) | 0.835 (≈ 1.74 µM) | 7.47 (≈ 15.5 µM) | 0 | 0 |
| CCN(CC)c1cc(C)nc(Nc2ccc(NC(=O)c3cc4ccccc4oc3=O)cc2)n1 | > 13.3 | > 13.3 | 0.412 (≈ 0.929 µM) | > 13.3 | > 13.3 | 50 | 6.7 |
